# Legend:
# Assay type in all cases: toxicity, cell-based
# U2OS = test: Incucyte cell viability with U2OS; conditions: human, 10 µM, compound concentration 10 uM; also: filed as whole numbers so only -1 and 0 and 1 occur
# HEK-293T = test: Incucyte cell viability with HEK293T; conditions: human, 10 µM, compound concentration 10 uM; also: filed as whole numbers so only -1 and 0 and 1 occur
# Fibroblast = test: Multiplex assay against human fibroblast
# How it was run: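 Cells stained live at seeding with Hoechst33342, BioTracker Green Microtubule Cytoskeleton Dye, MitoTracker Red and Annexin V Alexa Fluor 680 were imaged on a CQ1 microscope at 37°C and 5% CO2 after compound addition. Their classification by CellPathfinder machine-learning gating ran from Hoechst high-intensity objects versus normal cells, to healthy, pyknosed or fragmented nuclei among normal cells, to mitotic or apoptotic among pyknosed cells. Tubulin, mitochondrial-mass and membrane-permeability phenotypes are per cents of healthy-nucleus cells.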
# [1] = 12 h, replicate number 1, timepoint 12 hours
# [2] = 18 h, replicate number 1, timepoint 18 hours
# [3] = 24 h, replicate number 1, timepoint 24 hours
# [4] = 12 h, 1 µM, compound concentration 1 uM, replicate 1
# [5] = 12 h, 1 µM, compound concentration 1 uM, replicate 2
# [6] = 12 h, 10 µM, compound concentration 10 uM, replicate 1
# [7] = 12 h, 10 µM, compound concentration 10 uM, replicate 2
# [8] = 24 h, 1 µM, compound concentration 1 uM, replicate 1
# [9] = 24 h, 1 µM, compound concentration 1 uM, replicate 2
# [10] = 24 h, 10 µM, compound concentration 10 uM, replicate 1
# [11] = 24 h, 10 µM, compound concentration 10 uM, replicate 2
# [12] = 48 h, 1 µM, compound concentration 1 uM, replicate 1
# [13] = 48 h, 1 µM, compound concentration 1 uM, replicate 2
# [14] = 48 h, 10 µM, compound concentration 10 uM, replicate 1
# [15] = 48 h, 10 µM, compound concentration 10 uM, replicate 2
smiles,measurement,setting,value
CCn1c(-c2nonc2N)nc2cnc(Oc3cccc(NC(=O)c4ccc(OCCN5CCOCC5)cc4)c3)cc21 [GSK-269962A],Growth Rate,U2OS; [1],1
same,Growth Rate,U2OS; [2],1
same,Growth Rate,U2OS; [3],1
same,Growth Rate,"HEK-293T; 0 h, replicate number 1, timepoint 0 hours",1
same,Growth Rate,"HEK-293T; 0 h, replicate number 2, timepoint 0 hours",0
same,Growth Rate,"HEK-293T; 6 h, replicate number 1, timepoint 6 hours",0
same,Growth Rate,HEK-293T; [1],0
same,Growth Rate,HEK-293T; [2],0
same,Growth Rate,HEK-293T; [3],0
same,Population Apoptotic (%),Fibroblast; [4],50%
same,Population Fragmented Nuclei (%),Fibroblast; [4],29%
same,Population Healthy Nuclei (%),Fibroblast; [4],36%
same,Population Hoechst High Intensity Objects (%),Fibroblast; [4],12%
same,Population Membrane Permeable-Phenotype (%),Fibroblast; [4],22%
same,Population Mitochondria Different-Phenotype (%),Fibroblast; [4],2%
same,Population Mitotic Cells (%),Fibroblast; [4],50%
same,Population Normal (%),Fibroblast; [4],87%
same,Population Pyknosed Nuclei (%),Fibroblast; [4],33%
same,Population Tubulin-Different-Phenotype (%),Fibroblast; [4],46%
same,Total Cell Count,Fibroblast; [4],141
same,Population Apoptotic (%),Fibroblast; [5],20%
same,Population Fragmented Nuclei (%),Fibroblast; [5],20%
same,Population Healthy Nuclei (%),Fibroblast; [5],72%
same,Population Hoechst High Intensity Objects (%),Fibroblast; [5],2%
same,Population Membrane Permeable-Phenotype (%),Fibroblast; [5],14%
same,Population Mitochondria Different-Phenotype (%),Fibroblast; [5],16%
same,Population Mitotic Cells (%),Fibroblast; [5],80%
same,Population Normal (%),Fibroblast; [5],97%
same,Population Pyknosed Nuclei (%),Fibroblast; [5],7%
same,Population Tubulin-Different-Phenotype (%),Fibroblast; [5],14%
same,Total Cell Count,Fibroblast; [5],45
same,Population Apoptotic (%),Fibroblast; [6],55%
same,Population Fragmented Nuclei (%),Fibroblast; [6],40%
same,Population Healthy Nuclei (%),Fibroblast; [6],28%
same,Population Hoechst High Intensity Objects (%),Fibroblast; [6],12%
same,Population Membrane Permeable-Phenotype (%),Fibroblast; [6],21%
same,Population Mitochondria Different-Phenotype (%),Fibroblast; [6],47%
same,Population Mitotic Cells (%),Fibroblast; [6],44%
same,Population Normal (%),Fibroblast; [6],87%
same,Population Pyknosed Nuclei (%),Fibroblast; [6],30%
same,Population Tubulin-Different-Phenotype (%),Fibroblast; [6],83%
same,Total Cell Count,Fibroblast; [6],216
same,Population Apoptotic (%),Fibroblast; [7],31%
same,Population Fragmented Nuclei (%),Fibroblast; [7],20%
same,Population Healthy Nuclei (%),Fibroblast; [7],57%
same,Population Hoechst High Intensity Objects (%),Fibroblast; [7],7%
same,Population Membrane Permeable-Phenotype (%),Fibroblast; [7],45%
same,Population Mitochondria Different-Phenotype (%),Fibroblast; [7],97%
same,Population Mitotic Cells (%),Fibroblast; [7],68%
same,Population Normal (%),Fibroblast; [7],92%
same,Population Pyknosed Nuclei (%),Fibroblast; [7],22%
same,Population Tubulin-Different-Phenotype (%),Fibroblast; [7],100%
same,Total Cell Count,Fibroblast; [7],71
same,Population Apoptotic (%),Fibroblast; [8],47%
same,Population Fragmented Nuclei (%),Fibroblast; [8],21%
same,Population Healthy Nuclei (%),Fibroblast; [8],47%
same,Population Hoechst High Intensity Objects (%),Fibroblast; [8],14%
same,Population Membrane Permeable-Phenotype (%),Fibroblast; [8],19%
same,Population Mitochondria Different-Phenotype (%),Fibroblast; [8],9%
same,Population Mitotic Cells (%),Fibroblast; [8],52%
same,Population Normal (%),Fibroblast; [8],85%
same,Population Pyknosed Nuclei (%),Fibroblast; [8],31%
same,Population Tubulin-Different-Phenotype (%),Fibroblast; [8],41%
same,Total Cell Count,Fibroblast; [8],126
same,Population Apoptotic (%),Fibroblast; [9],75%
same,Population Fragmented Nuclei (%),Fibroblast; [9],11%
same,Population Healthy Nuclei (%),Fibroblast; [9],77%
same,Population Hoechst High Intensity Objects (%),Fibroblast; [9],2%
same,Population Membrane Permeable-Phenotype (%),Fibroblast; [9],1%
same,Population Mitochondria Different-Phenotype (%),Fibroblast; [9],10%
same,Population Mitotic Cells (%),Fibroblast; [9],25%
same,Population Normal (%),Fibroblast; [9],97%
same,Population Pyknosed Nuclei (%),Fibroblast; [9],11%
same,Population Tubulin-Different-Phenotype (%),Fibroblast; [9],14%
same,Total Cell Count,Fibroblast; [9],59
same,Population Apoptotic (%),Fibroblast; [10],57%
same,Population Fragmented Nuclei (%),Fibroblast; [10],37%
same,Population Healthy Nuclei (%),Fibroblast; [10],42%
same,Population Hoechst High Intensity Objects (%),Fibroblast; [10],12%
same,Population Membrane Permeable-Phenotype (%),Fibroblast; [10],11%
same,Population Mitochondria Different-Phenotype (%),Fibroblast; [10],58%
same,Population Mitotic Cells (%),Fibroblast; [10],42%
same,Population Normal (%),Fibroblast; [10],87%
same,Population Pyknosed Nuclei (%),Fibroblast; [10],20%
same,Population Tubulin-Different-Phenotype (%),Fibroblast; [10],81%
same,Total Cell Count,Fibroblast; [10],258
same,Population Apoptotic (%),Fibroblast; [11],53%
same,Population Fragmented Nuclei (%),Fibroblast; [11],30%
same,Population Healthy Nuclei (%),Fibroblast; [11],52%
same,Population Hoechst High Intensity Objects (%),Fibroblast; [11],5%
same,Population Membrane Permeable-Phenotype (%),Fibroblast; [11],67%
same,Population Mitochondria Different-Phenotype (%),Fibroblast; [11],97%
same,Population Mitotic Cells (%),Fibroblast; [11],46%
same,Population Normal (%),Fibroblast; [11],94%
same,Population Pyknosed Nuclei (%),Fibroblast; [11],17%
same,Population Tubulin-Different-Phenotype (%),Fibroblast; [11],100%
same,Total Cell Count,Fibroblast; [11],73
same,Population Apoptotic (%),Fibroblast; [12],57%
same,Population Fragmented Nuclei (%),Fibroblast; [12],28%
same,Population Healthy Nuclei (%),Fibroblast; [12],58%
same,Population Hoechst High Intensity Objects (%),Fibroblast; [12],11%
same,Population Membrane Permeable-Phenotype (%),Fibroblast; [12],12%
same,Population Mitochondria Different-Phenotype (%),Fibroblast; [12],3%
same,Population Mitotic Cells (%),Fibroblast; [12],42%
same,Population Normal (%),Fibroblast; [12],88%
same,Population Pyknosed Nuclei (%),Fibroblast; [12],13%
same,Population Tubulin-Different-Phenotype (%),Fibroblast; [12],29%
same,Total Cell Count,Fibroblast; [12],120
same,Population Apoptotic (%),Fibroblast; [13],66%
same,Population Fragmented Nuclei (%),Fibroblast; [13],27%
same,Population Healthy Nuclei (%),Fibroblast; [13],69%
same,Population Hoechst High Intensity Objects (%),Fibroblast; [13],12%
same,Population Membrane Permeable-Phenotype (%),Fibroblast; [13],3%
same,Population Mitochondria Different-Phenotype (%),Fibroblast; [13],0%
same,Population Mitotic Cells (%),Fibroblast; [13],33%
same,Population Normal (%),Fibroblast; [13],87%
same,Population Pyknosed Nuclei (%),Fibroblast; [13],3%
same,Population Tubulin-Different-Phenotype (%),Fibroblast; [13],22%
same,Total Cell Count,Fibroblast; [13],96
same,Population Apoptotic (%),Fibroblast; [14],50%
same,Population Fragmented Nuclei (%),Fibroblast; [14],36%
same,Population Healthy Nuclei (%),Fibroblast; [14],50%
same,Population Hoechst High Intensity Objects (%),Fibroblast; [14],20%
same,Population Membrane Permeable-Phenotype (%),Fibroblast; [14],6%
same,Population Mitochondria Different-Phenotype (%),Fibroblast; [14],38%
same,Population Mitotic Cells (%),Fibroblast; [14],50%
same,Population Normal (%),Fibroblast; [14],79%
same,Population Pyknosed Nuclei (%),Fibroblast; [14],13%
same,Population Tubulin-Different-Phenotype (%),Fibroblast; [14],80%
same,Total Cell Count,Fibroblast; [14],240
same,Population Healthy Nuclei (%),Fibroblast; [15],58%
same,Population Hoechst High Intensity Objects (%),Fibroblast; [15],22%
same,Population Membrane Permeable-Phenotype (%),Fibroblast; [15],3%
same,Population Mitochondria Different-Phenotype (%),Fibroblast; [15],17%
same,Population Normal (%),Fibroblast; [15],77%
same,Population Pyknosed Nuclei (%),Fibroblast; [15],4%
same,Population Tubulin-Different-Phenotype (%),Fibroblast; [15],86%
same,Total Cell Count,Fibroblast; [15],172
